Source: ChEMBL document CHEMBL2390926, “Identification of novel FLT3 kinase inhibitors” (Eur J Med Chem, 2013)
Calls of active or inactive are those of the source. The calls are words filed in the database; no cut-off is given here.

Legend:
[1] = biological target: T1, Non-receptor tyrosine-protein kinase TNK1 (Homo sapiens) (UniProt Q13470); assay: Inhibition of TNK1 (unknown origin) transfected in mouse Ba/F3 cells at 5 uM after 24 hrs; type: cell-based; conditions: BaF3
T1 sequence (whole entry): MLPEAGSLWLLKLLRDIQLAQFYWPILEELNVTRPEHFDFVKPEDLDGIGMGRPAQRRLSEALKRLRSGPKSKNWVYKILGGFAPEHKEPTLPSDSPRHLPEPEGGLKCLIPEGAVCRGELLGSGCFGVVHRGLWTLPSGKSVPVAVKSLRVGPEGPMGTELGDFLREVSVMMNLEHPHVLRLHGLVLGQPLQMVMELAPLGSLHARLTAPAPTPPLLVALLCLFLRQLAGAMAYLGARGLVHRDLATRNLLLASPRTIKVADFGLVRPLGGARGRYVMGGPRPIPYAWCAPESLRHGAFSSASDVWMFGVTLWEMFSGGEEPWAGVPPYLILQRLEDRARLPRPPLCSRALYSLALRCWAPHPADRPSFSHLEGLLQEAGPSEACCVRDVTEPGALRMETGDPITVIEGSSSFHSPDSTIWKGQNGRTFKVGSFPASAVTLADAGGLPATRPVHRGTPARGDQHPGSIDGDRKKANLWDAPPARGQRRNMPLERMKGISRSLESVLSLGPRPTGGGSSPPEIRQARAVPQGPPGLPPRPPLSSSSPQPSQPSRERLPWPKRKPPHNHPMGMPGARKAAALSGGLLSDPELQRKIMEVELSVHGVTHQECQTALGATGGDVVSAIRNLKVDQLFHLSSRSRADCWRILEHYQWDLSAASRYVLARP

[2] = biological target: Proto-oncogene tyrosine-protein kinase ROS (Homo sapiens) (UniProt P08922); assay: Inhibition of ROS1 (unknown origin) transfected in mouse Ba/F3 cells at 5 uM after 24 hrs; type: cell-based; conditions: BaF3
[3] = biological target: Fibroblast growth factor receptor 3 (Homo sapiens) (UniProt P22607); assay: Inhibition of FGFR3 (unknown origin) transfected in mouse Ba/F3 cells at 5 uM after 24 hrs; type: cell-based; conditions: BaF3
Chain of Fibroblast growth factor receptor 3 (Homo sapiens) (P22607 23-806 limits assumed): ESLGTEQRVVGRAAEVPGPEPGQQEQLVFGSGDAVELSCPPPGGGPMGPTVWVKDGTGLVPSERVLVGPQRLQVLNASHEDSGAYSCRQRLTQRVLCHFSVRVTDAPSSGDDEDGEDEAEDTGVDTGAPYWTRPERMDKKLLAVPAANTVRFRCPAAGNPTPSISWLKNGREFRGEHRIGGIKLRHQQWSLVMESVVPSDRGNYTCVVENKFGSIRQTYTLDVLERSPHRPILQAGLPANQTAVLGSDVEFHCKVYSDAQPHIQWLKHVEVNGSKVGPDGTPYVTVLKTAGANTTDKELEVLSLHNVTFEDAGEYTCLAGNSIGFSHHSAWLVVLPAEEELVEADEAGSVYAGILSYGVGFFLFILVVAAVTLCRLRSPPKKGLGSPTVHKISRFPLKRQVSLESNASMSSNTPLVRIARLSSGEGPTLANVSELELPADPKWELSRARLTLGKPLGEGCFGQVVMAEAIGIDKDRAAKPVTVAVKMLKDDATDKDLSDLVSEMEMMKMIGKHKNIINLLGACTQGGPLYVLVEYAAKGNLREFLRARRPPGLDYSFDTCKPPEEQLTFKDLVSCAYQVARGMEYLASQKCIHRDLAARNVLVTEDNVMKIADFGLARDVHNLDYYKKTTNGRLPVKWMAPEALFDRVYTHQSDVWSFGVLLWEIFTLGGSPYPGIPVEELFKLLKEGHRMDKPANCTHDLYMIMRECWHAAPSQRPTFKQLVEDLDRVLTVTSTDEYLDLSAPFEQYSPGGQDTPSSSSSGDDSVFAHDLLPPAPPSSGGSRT
How it was run: (§1)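 Kinase specificity panel: each Ba/F3 line transformed with one of 24 tyrosine kinases depends on that kinase to grow. Cells were given compound at 1 or 5 µM for 24 h, with DMSO as comparator. Percentage growth was read by ATP-lite luminescence and reported as mean ± SEM.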

[4] = biological target: Tyrosine-protein kinase HCK (Homo sapiens) (UniProt P08631); assay: Inhibition of HCK (unknown origin) transfected in mouse Ba/F3 cells at 5 uM after 24 hrs; type: cell-based; conditions: BaF3; how it was run: as §1
Chain of Tyrosine-protein kinase HCK (Homo sapiens) (P08631 2-526 limits assumed): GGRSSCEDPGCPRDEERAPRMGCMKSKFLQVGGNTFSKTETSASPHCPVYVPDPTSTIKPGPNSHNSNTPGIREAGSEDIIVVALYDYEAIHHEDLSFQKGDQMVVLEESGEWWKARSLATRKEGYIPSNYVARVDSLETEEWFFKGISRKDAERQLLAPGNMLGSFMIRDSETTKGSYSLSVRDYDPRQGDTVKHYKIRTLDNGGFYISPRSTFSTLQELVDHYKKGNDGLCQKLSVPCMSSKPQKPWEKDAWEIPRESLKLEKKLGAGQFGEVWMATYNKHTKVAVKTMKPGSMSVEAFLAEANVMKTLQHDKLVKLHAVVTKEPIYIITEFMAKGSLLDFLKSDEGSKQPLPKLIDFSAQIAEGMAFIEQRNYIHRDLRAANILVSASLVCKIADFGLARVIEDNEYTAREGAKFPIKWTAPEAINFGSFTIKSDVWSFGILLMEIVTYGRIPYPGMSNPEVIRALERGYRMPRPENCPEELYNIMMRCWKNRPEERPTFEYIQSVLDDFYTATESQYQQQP

[5] = biological target: T2, Ephrin type-A receptor 1 (Homo sapiens) (UniProt P21709); assay: Inhibition of EPHA1 (unknown origin) transfected in mouse Ba/F3 cells at 5 uM after 24 hrs; type: cell-based; conditions: BaF3; how it was run: as §1
T2 sequence (whole entry): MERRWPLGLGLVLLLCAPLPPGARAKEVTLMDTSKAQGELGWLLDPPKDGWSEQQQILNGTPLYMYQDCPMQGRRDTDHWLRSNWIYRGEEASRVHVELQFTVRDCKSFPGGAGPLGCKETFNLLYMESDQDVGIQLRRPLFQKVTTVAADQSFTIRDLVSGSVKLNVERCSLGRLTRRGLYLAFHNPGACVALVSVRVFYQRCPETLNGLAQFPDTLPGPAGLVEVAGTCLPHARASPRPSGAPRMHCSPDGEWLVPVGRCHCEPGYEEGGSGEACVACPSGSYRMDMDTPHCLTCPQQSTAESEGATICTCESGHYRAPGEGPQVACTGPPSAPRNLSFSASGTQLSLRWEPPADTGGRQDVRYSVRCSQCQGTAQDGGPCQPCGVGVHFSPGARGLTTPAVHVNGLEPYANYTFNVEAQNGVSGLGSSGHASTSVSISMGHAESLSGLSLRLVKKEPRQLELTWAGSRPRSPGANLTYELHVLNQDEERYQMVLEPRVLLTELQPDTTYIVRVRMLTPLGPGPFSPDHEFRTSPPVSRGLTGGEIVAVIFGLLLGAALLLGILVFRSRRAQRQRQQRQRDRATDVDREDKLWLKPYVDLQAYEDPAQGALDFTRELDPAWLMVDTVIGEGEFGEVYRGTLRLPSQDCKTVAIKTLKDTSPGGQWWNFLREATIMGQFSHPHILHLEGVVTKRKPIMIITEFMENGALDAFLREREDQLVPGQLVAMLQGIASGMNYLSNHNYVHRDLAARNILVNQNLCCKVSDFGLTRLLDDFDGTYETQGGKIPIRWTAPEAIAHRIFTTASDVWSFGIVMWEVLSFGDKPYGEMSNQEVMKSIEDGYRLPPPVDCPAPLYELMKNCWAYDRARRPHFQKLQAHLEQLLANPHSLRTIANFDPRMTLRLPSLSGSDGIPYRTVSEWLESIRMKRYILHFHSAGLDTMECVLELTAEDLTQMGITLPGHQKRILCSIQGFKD

[6] = biological target: Proto-oncogene tyrosine-protein kinase Src (Homo sapiens) (UniProt P12931); assay: Inhibition of SRC (unknown origin) transfected in mouse Ba/F3 cells at 5 uM after 24 hrs; type: cell-based; conditions: BaF3
Chain of Proto-oncogene tyrosine-protein kinase Src (Homo sapiens) (P12931 2-536 limits assumed): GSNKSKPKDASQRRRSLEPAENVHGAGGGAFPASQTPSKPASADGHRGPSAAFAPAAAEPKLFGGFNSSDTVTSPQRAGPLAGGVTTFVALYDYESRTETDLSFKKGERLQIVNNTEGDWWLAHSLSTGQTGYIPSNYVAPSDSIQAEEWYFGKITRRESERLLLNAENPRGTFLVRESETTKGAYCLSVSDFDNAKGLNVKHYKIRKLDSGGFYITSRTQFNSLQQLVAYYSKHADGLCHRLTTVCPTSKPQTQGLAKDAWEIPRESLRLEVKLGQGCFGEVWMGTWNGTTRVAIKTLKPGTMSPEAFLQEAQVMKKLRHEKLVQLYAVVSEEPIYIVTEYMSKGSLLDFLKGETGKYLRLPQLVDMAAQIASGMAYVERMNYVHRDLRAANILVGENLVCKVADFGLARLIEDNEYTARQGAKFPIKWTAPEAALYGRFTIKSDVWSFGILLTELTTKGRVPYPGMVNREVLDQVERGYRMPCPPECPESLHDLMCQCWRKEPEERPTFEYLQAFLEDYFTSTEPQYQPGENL

[7] = biological target: Ephrin type-A receptor 5 (Homo sapiens) (UniProt P54756); assay: Inhibition of EPHA5 (unknown origin) transfected in mouse Ba/F3 cells at 5 uM after 24 hrs; type: cell-based; conditions: BaF3; how it was run: as §1
Chain of Ephrin type-A receptor 5 (Homo sapiens) (P54756 whole entry): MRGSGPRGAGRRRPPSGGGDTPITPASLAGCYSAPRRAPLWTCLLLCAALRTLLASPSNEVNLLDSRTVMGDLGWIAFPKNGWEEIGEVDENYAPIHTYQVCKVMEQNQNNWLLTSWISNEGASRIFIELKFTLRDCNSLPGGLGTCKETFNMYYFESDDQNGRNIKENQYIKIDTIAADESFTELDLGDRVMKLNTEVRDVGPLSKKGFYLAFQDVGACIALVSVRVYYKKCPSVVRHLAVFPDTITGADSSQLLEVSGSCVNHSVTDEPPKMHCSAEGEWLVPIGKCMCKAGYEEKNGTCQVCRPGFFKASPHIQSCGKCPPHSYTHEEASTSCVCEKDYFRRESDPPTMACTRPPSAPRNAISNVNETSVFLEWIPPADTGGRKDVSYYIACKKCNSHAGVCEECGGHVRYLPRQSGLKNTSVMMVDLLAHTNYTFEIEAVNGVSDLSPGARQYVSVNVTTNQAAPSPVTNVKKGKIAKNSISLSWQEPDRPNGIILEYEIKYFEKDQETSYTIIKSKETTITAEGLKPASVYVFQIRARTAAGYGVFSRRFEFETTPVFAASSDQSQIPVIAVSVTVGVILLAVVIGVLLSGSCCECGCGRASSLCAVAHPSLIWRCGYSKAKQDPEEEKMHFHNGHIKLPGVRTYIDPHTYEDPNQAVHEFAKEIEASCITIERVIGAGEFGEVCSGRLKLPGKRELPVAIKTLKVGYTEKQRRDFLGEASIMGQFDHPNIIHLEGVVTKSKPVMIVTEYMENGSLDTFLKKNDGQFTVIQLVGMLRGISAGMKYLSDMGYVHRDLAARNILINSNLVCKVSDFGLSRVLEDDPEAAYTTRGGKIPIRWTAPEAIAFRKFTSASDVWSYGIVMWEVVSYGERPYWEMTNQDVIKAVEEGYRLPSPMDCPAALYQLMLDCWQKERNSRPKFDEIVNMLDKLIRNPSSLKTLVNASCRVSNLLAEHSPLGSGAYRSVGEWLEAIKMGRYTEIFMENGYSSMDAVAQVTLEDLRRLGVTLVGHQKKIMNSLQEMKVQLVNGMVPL

[8] = tested on: BaF3; assay: Cytotoxicity against mouse BA/F3 cells transfected with FLT3-ITD-G697R at 1 uM after 24 hrs by plate reader analysis; type: functional, cell-based
[9] = biological target: NT-3 growth factor receptor (Homo sapiens) (UniProt Q16288); assay: Inhibition of NTRK3 (unknown origin) transfected in mouse Ba/F3 cells at 5 uM after 24 hrs; type: cell-based; conditions: BaF3
Chain of NT-3 growth factor receptor (Homo sapiens) (Q16288 32-839 limits assumed): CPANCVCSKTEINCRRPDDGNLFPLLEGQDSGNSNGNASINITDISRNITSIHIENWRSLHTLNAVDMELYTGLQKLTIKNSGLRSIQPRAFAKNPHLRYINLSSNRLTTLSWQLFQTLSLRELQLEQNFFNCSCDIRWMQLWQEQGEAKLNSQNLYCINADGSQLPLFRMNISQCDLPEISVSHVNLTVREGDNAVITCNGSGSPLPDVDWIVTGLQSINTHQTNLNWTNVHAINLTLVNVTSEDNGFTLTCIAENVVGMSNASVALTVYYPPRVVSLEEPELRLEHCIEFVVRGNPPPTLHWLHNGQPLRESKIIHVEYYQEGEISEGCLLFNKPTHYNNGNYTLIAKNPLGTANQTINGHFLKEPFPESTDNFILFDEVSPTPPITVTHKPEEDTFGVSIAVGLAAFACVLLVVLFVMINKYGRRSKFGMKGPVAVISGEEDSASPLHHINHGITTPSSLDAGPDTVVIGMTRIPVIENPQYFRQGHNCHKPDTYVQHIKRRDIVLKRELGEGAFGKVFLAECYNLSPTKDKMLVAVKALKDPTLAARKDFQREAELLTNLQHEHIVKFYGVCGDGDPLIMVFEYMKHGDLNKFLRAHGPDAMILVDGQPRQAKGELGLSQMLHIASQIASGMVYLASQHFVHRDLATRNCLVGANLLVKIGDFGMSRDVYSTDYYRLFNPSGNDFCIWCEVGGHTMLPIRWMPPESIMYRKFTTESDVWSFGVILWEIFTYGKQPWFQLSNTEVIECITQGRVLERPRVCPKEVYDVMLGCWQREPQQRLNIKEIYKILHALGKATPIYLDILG

[10] = tested on: BaF3; assay: Cytotoxicity against mouse BA/F3 cells transfected with […] at 1 uM after 24 hrs by plate reader analysis; type: functional, cell-based
[11] = biological target: Tyrosine-protein kinase Yes (Homo sapiens) (UniProt P07947); assay: Inhibition of YES (unknown origin) transfected in mouse Ba/F3 cells at 5 uM after 24 hrs; type: cell-based; conditions: BaF3
Chain of Tyrosine-protein kinase Yes (Homo sapiens) (P07947 2-543 limits assumed): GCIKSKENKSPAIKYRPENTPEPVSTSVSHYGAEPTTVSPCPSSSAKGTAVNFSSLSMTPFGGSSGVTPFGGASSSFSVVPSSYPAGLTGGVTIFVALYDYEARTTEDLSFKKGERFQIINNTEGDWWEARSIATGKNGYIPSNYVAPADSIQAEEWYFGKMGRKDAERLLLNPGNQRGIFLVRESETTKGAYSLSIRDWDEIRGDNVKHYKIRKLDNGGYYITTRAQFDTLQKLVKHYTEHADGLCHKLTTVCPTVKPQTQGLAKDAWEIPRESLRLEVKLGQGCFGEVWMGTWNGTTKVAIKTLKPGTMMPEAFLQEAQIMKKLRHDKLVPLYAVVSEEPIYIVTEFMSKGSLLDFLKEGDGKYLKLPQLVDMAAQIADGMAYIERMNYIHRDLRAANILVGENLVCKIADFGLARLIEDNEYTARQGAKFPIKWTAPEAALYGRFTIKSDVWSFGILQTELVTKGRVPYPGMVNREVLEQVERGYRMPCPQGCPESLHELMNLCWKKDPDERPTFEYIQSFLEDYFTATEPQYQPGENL

inhibition [1] | inhibition [2] | inhibition [3] | inhibition [4] | inhibition [5] | inhibition [6] | inhibition [7] | inhibition [9] | inhibition [11] | SMILES | Activity [8] | Activity [10]
inactive | inactive | inactive | inactive | inactive | inactive | inactive | inactive | inactive | Cc1ccc(-n2cnc3cc(Nc4nnc(C)c5ccccc45)ccc32)cc1 | Active | Active
inactive | Active | inactive | inactive | inactive | Active | Active | inactive | inactive | Fc1ccc(-c2n[nH]cc2-c2ccncc2)cc1Cl |  | 
 |  |  |  |  |  |  |  |  | COc1ccc(C(=O)Nc2cc(-c3ccccc3)[nH]n2)cc1 | Active | Active
